In the RNAGym collection of RNA variant scans (doi:10.1101/gad.245936.114):
Fewer inactive variants are shown than the library holds.

B1: tRNA (parent)
chain: CUCUCGGUAGCCAAGUUGGUUUAAGGCGCAAGACUUUAAUUUAUCACUACGAAAUCUUGAGAUCGGGCGUUCGACUCGCCCCCGGGAGAUUUUUUCCUCGAGCAA

Variants of: B1
Assay: nonsense suppression (GFP-seq) (ratio to wild type); higher = more function; SUP4oc tRNA, yeast GFP reporter sort-seq
How it was run: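 Yeast carrying genome-integrated SUP4oc tRNA variants from a library with ~3% random mutations were grown in raffinose/galactose medium with 80 mg/L adenine. Each strain also carried a galactose-driven GFP ochre reporter and RFP. Cells were sorted into GFP/RFP bins, and each bin was Illumina-sequenced (phred ≥30). Nonsense suppression (GFPSEQ) is the bin median GFP/RFP, weighted by each variant's estimated cell share per bin, relative to wild-type SUP4oc; variants needed ≥100 reads and ≥30 cells.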
In the case of CUCUCGGUAGCCAAGUUGGUUUAAGGCGGAAGGCUUUAAUUUAUCACUACGAAAUCUUGAGAUCGGACGUGCGACUCGCCCCCGGAAGAUUUUUUCCUCGAGCAA [C29G A33G G67A U71G G86A], the nonsense suppression is reported as 1.12. Work on CUCUCGGUAGCCAAGUUGGUUUAAGGCGCAAGACUUUAAUUUAUCACUACGAAAUCUUGGGAUCGGGCGUUCGACUCGCCUCCGGGAGAUUUUUUCCUCGAGCAA [A60G C81U] yielded a nonsense suppression of 0.0488. With CUCUCGGUAGCCAAGUUGGUUCAACGCGCAACACUUUAAUUUAUCACUACGAAAUCUUGAGCUGGGGCGUUCGACUCGCCCCCGGGAGAUUUUUUCCUCGAGCAA [U22C G25C G32C A62C C64G] the nonsense suppression was no more than 0.026. For CUCUCGGUAGCCAAGUUGGUUUAAGGCGCAAGACUUUAAUUUAUCACUACGAAAUCUUGAGAUCGGGCGUUUGACUCGCCACCGGGAGAUUUUUUCCUCGAGCAA [C72U C81A], the nonsense suppression was no more than 0.026. Work on CUCUCGGUAGCCAAGUUGGUUUAAGGCGCAAGACUUUAAUUUAUCACUACGAAUUCUUGAUAUCGGGCGUUCGACUCGCCCCCGGGAGAUUUUUUCCUCGAGCAA [A54U G61U] yielded a nonsense suppression of 1.16. Work on CUCUCGGUAGCCAAGUUGGUUUUAGGCGCAAGACUUUAAUUUAUCACUACGAAAUCUUGAGCUCGGGCGUUCGACUCGCCCCCGGGAGAUUUUUUCCUCGAGCAA [A23U A62C] yielded a nonsense suppression of no more than 0.026. For CUCUCGGUAGCCAAGUUGGUUUAAGGCGCAAGACUUUAAUUUAUCACUACGAAAUCUUGAGAUCGGGCGUUCGACUCGCCCAUGGGAGAUUUUUUCCUCGAGCAA [C82A C83U], the nonsense suppression was no more than 0.026. With CUCUCGGUCGCCAAGUUGGUUUAAGGCGCUAGACUUUAAUUUAUCACUACGAAAUCUUGAGAUCGGGCGUUCGACUCGCCCCCGGGAGAUUUUUUCCUCGAGCAA [A9C A30U] the nonsense suppression was 0.0886. Work on CUCUCGGUAGCCAAGUGGCUAUAAGGCGCAAGACUUUAAUUUAUCACUACGAAAUCAUGAGAUCGGGCGUUCGACUCUCCCCCGGGAGAUUUUUUCCUCGAGCAA [U17G G19C U21A U57A G78U] yielded a nonsense suppression of no more than 0.026. For CUCUCGGUAGCCAAGUUGGUUUAAGGCGCAUGACUUUAAUUUAUCACUACGAAAUCUUGAGAUCGGGCGUUCGACACGCCCCCGGGAGAUUUUUUCCUCGAGCAA [A31U U76A], the nonsense suppression was 0.0413. Work on CUCUCGGUAGGUAAGUUGGUUUAAGGCGCAAGACUUUAAUUUAUCACUACGAAAUCUUGACAUCGGGCGUUCGACUCGCCCCCGGGAGAUUUUUUCCUCGAGCAA [C11G C12U G61C] yielded a nonsense suppression of no more than 0.026. In the case of CUCUCGGUAGCCAAGUUGGAUUAAGGCGCAAGACUUUAAUUUAUCACUACGAAAUCUUGAGAUCGGGCGUUCGACCCGCCCCCGGGAGAUUUUUUCCUCGAGCAA [U20A U76C], the nonsense suppression is reported as 0.719. Variant CUCUCGGUAGCCAAGUUGGUUUAAGGCGCAUGACUUUAAUUUAUCACUACGAAAUCAUGAGAUCGGGCGUUCGACUCGCCCCCGGGAGAUUUUUUCCUCGAGCAA [A31U U57A] has a nonsense suppression of 0.963. For CUCUCGGUUGCCAAGUUGGUUUAAGGCGCAAGACUUUAAUUUAUCACUACGAAAUCUUGAGAUCGGGCGUUCGACUCGCCCCCAGGAGAUUUUUUCCUCGAGCAA [A9U G84A], the nonsense suppression was 0.138. With CUCUCGGUAGCCAAGUUGGUUGAAGGCGCAAGACUUUAAUUUAUCACUACGAAUUCUUGAGAUCGGGCGUUCGACUCGCCCCCGGGAGAUUUUUUCCUCGAGCAA [U22G A54U] the nonsense suppression was 1.12. For CUCUCGGUAGCCAAGUUGGUUUAAGGCGUAAGACUUUAAUUUAUCACUACGAAAUCUUGAGAUCGGGCGUCCGACUCGCCCCCGGGAGAUUUUUUCCUCGAGCAA [C29U U71C], the nonsense suppression was 0.0323. In the case of CUCUCGGUAGCCAAGUUGGUAUACGGCGCAAGACUUUAAUUUAUCACUACGAAAUCUUGAGAUCGGGCGUUCGACUCGCCCCCGGGAGAUUUUUUCCUCGAGCAA [U21A A24C], the nonsense suppression is reported as 0.753. In the case of CUCUCGGUAGCCAAGUUGGUUUACGGCGCAAGACUUUAAUUUAUCACUACGAAAUCUUGAGAUCGGGCGUUUGACUCGCCCCCAGGAGAUUUUUUCCUCGAGCAA [A24C C72U G84A], the nonsense suppression is reported as no more than 0.026. With CUCUCGGUAGCCAAGUUGGCUUAAGGCGCAAGACUUUAAUUUAUCACUACGAAAUCUUGAGAUCGGGCGUUCGACUCUCCCCCGGGAGAUUUUUUCCUCGAGCAA [U20C G78U] the nonsense suppression was 0.0456. Variant CUCUCGGUAGCCAAGUUGGUUUAUGGCGCAAGACUUUAAUUUAUCACUACGAAAUCUUGGGAUCGGGCGUUCGACUCGCCCCCGGGAGAUUUUUUCCUCGAGCAA [A24U A60G] has a nonsense suppression of 0.0422. With CUCUCGGUAGCCAAGUUGGUUUAAAGCGCAAGACUUUAAUUUAUCACUACGAAAUCUUGAGAUCGGGCGCUCUACUCGCCCCCGGGAGAUUUUUUCCUCGAGCAA [G25A U70C G73U] the nonsense suppression was no more than 0.026. In the case of CUAUCGGUAGCCAAGUUGGUUUAACGCGCAAGACUUUAAUUUAUCACUACGAAAUCUUGAGAACGGGCGUUCGACUCGCCCCCGGGAGAUUUUUUCCUCGAGCAA [C3A G25C U63A], the nonsense suppression is reported as no more than 0.026. In the case of CUCUCGGUAGCCAAGUGGGUCUAAGGCGCAAGACUUUAAUUUAUCACUACGAAAUCUUGAGAUCGGGCGUUCGACUCGCCCCCGGGAGAUUUUUUCCUCGAGCAA [U17G U21C], the nonsense suppression is reported as 1.05. With CUCUCGGUAGCCAAGUUGGUUUAAGGCGCAAGACUUUAAUUUAUCACUACGAAAUCUUGAGAUCGGGCGUUCGACUCGCUCCCGGGAGAUUUUUUCCUCGAGCAA [C80U] the nonsense suppression was 0.697. CUCUCCGUAGCGAAGUUGGUUUAAGGCGCAAGACUUUAAUUUAUCACUACGAAAUCUUGAGAUCGGGCGUUGGAUUCGCCCCCGCGAGAUUUUUUCCUCGAGCAA [G6C C12G C72G C75U G85C] gave a nonsense suppression of no more than 0.026. CUCUCGGUAGCCAAGUUGGUUUAAGGAGCAAGACUUUAAUUUAUCACUACGAAAUCUUGAGCUCGGGCGUUCGACUCGCCCCCGGGAGAUUUUUUCCUCGAGCAA [C27A A62C] showed a nonsense suppression of 0.349. Work on CUCUCGGUAGCCAAGUUGGUUUAAGGCGCAAGACUUUAAUUUAUCACUACGAAAUCUUGAGACCGGGCGUUCGACUCGCCCCCGAGAGAUUUUUUCCUCGAGCAA [U63C G85A] yielded a nonsense suppression of 1.06.
